What all share (format): functional
For experiment [1], the system named is SH-SY5Y. Briefly: Cytotoxicity against human SH-SY5Y cells assessed as reduction in cell viability incubated for 24 hrs by MUH reagent based spectrophotometric analysis.
In experiment [2] the test system is SH-SY5Y. Briefly: Cytotoxicity against human SH-SY5Y cells assessed as reduction in cell viability incubated for 72 hrs by MUH reagent based spectrophotometric analysis. In outline:
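SH-SY5Y in DMEM/10% FBS seeded 0.75 × 10⁴ cells/well, after 24 h treated with 0.1–100 μM for 24, 48 or 72 h. Washed, incubated with MUH 0.01 mg/mL in PBS 30 min at 37 °C in the dark; fluorescence ex 330/em 450 nm, normalized to untreated cells. IC50 by nonlinear regression, log(inhibitor) vs normalized response.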

For experiment [3], the system named is SH-SY5Y. As to the kind of experiment: Cytotoxicity against human SH-SY5Y cells assessed as reduction in cell viability incubated for 48 hrs by MUH reagent based spectrophotometric analysis.

Regarding `O=C(CCCCCNC1=CC(=O)c2ccccc2C1=O)NO`, the half-inhibitory concentration (IC50) worked out at 80 µM with SH-SY5Y [1], 22.5 µM with SH-SY5Y [2] and 26.9 µM in the experiment on SH-SY5Y [3].
For `CC1=C(NCc2ccc(C(=O)NO)cc2)C(=O)c2ccccc2C1=O`, in that order: 39 µM, 14 µM and 19.8 µM.
For `CC1=C(NCCCCCC(=O)NO)C(=O)c2ccccc2C1=O`, in that order: 178 µM, 53 µM and 84.4 µM.
Take `O=C(NO)c1ccc(CNC2=CC(=O)c3ccccc3C2=O)cc1`: the figures for the IC50 in the experiment on SH-SY5Y [1], with SH-SY5Y [2] and in the experiment with SH-SY5Y [3] were 39 µM, 7.74 µM and 8.67 µM, respectively.
For `Nc1ccccc1NC(=O)c1ccc(CNC2=CC(=O)c3ccccc3C2=O)cc1`, in that order: 59.5 µM, 4.42 µM and 8.53 µM.
For `O=C(CS)NCCCCNC1=CC(=O)c2ccccc2C1=O`, in that order: above 100 µM, above 100 µM and above 100 µM.

A word on the IC50: it is the point on the concentration scale where inhibition reaches its midpoint.
